Published values collected from several papers.
Target: TGF-beta receptor type-2 (TGFBR2, Homo sapiens, UniProt P37173)

Compound	assay	setting	measurement	value
CCC(=O)N[C@@H]1CC[C@H](C(=O)N(C)c2ccc(-c3nc4ccccc4o3)cc2)C1	cell-free assay, competition with immobilised ligand	1 µM	remaining binding	100%
CN1CC(Oc2cnc(C#N)cc2-c2ccn3nc(NC(=O)C4CC4)cc3c2)C1	enzyme activity, inhibitor	1 µM	inhibition	11%
Cc1ccc(Nc2nccc(N(C)c3ccc4c(C)n(C)nc4c3)n2)cc1S(N)(=O)=O	cell-free assay	0.5 µM	remaining signal	100%
CC(C)(C)c1nc(-c2cccc(NS(=O)(=O)c3c(F)cccc3F)c2F)c(-c2ccnc(N)n2)s1	enzyme activity, inhibitor, radiometric	1 µM	remaining activity	42%
CNCc1ccccc1-c1csc([C@@H](C)Nc2nc(C)nc3cc(OC)c(OC)cc23)c1	cell-free assay, competition with immobilised ligand	1 µM	remaining binding	91%
N#CCCc1ccc2c(c1)-c1[nH]c3ccc([N+](=O)[O-])cc3c1CC(=O)N2	cell-free assay	0.5 µM	remaining signal	10.1%
Nc1ncnc2occ(-c3ccc(NC(=O)Nc4cc(C(F)(F)F)ccc4F)cc3)c12	cell-free assay	20 µM	remaining signal	99%
C[C@@H](c1cccc(C#N)c1)n1cc(Cl)cc(C(N)=O)c1=N	cell-free assay, competition with immobilised ligand	1 µM	remaining binding	100%
CNC(=O)c1cc(Oc2ccc(NC(=O)Nc3ccc(Cl)c(C(F)(F)F)c3)cc2)ccn1	cell-free assay	0.5 µM	remaining signal	99.9%
COc1cc(Cl)c(C(=O)N[C@@H](CN[C@H]2CC[C@@H](N)CC2)Cc2ccc(C#N)cc2)cc1-c1ccc(CN[C@H](C)c2ccc(C)cc2)o1	enzyme activity, inhibitor	1 µM	remaining activity	94%
c1ccc(-c2[nH]ncc2-c2ccnc3ccccc23)nc1	cell-free assay	0.5 µM	remaining signal	109%
Cc1sc(C(=O)NC2COC2)cc1-n1cc(NC(=O)Nc2c(F)cccc2Cl)cn1	enzyme activity, inhibitor	10 µM	remaining activity	86.8%
